In the library only some 1.8% were active in any assay of this set; here they are far more common.
Jurkat NFkB inh – inhibitors of induced NF-kB luciferase reporter, primary screen, TCR NF-kB activation inhibitor project, cell-based, luminescence, uHTS | AID 435003, 2010 | inhibition, % at 4 µM | hit rate 0.53% among 330,000 | Jurkat, PMA/ionomycin-induced NF-kB luciferase reporter; in the data active = inhibition above about 50%
iPSC survival up – enhancers of single-cell hiPSC survival, primary screen, ATPlite luminescence; 100% = ROCK inhibitor wells, 0% = DMSO; survival enhancement, % at 20 µM; hit rate 0.044% among 360,000; AID 602274, 2012; in the data active = survival enhancement above about 18%;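 note: cells exposed to compounds for 16 hours before the ATP read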
697 NFkB inh – inhibitors of PMA/ionomycin-induced NF-kB reporter, 697 cells, primary screen, B-cell NF-kB inhibitor project, cell-based, luminescence, uHTS. 697 B-cell NF-kB luciferase reporter, 16 h. inhibition, % at 4 µM. hit rate 0.33% among 330,000. AID 435022, 2010; in the data active = inhibition above about 35%
Gli-Sufu antag – Gli-Sufu pathway antagonists, primary screen, luciferase luminescence, Sufu-KO-LIGHT cells, uHTS. Sufu-KO-LIGHT fibroblasts, Gli luciferase reporter luminescence. inhibition, % at 5 µM. hit rate 0.74% among 340,000;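 active = inhibition above about 55%, limit read from the data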
H9c2 TAG inh – inhibitors of triacylglycerol accumulation, primary screen, cell-based, uHTS, fluorescence, H9c2; H9c2 cells, Nile Red lipid (TAG) fluorescence; cells loaded with 200 µM oleic acid; inhibition, % at 12.5 µM; hit rate 0.66% among 230,000;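 active = pattern-corrected inhibition of lipid staining of at least 50% with the nuclear-stain viability signal not falling by more than 50%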
Hep lipid drop – inhibitors of hepatocyte lipid droplet formation, primary screen, imaging, high-throughput imaging, BODIPY stain | inhibition, % at 6.5 µM | AML12 mouse hepatocytes, oleate lipid droplets | hit rate 0.4% among 240,000;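 active = lipid droplet intensity inhibited by at least 50%, with more than 500 cells counted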
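Test system: AML12 mouse liver cells; schedule: overnight exposure; technique: high-content imaging of BODIPY-stained droplets and DAPI nuclei; read-out: % inhibition of corrected integrated BODIPY droplet signal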
Lipid drop inh – hepatocyte lipid droplet accumulation inhibitors, confirmation, imaging, AML12 mouse hepatocytes, single concentration, high-content; BODIPY lipid droplet imaging; droplets induced with 100 µM oleic acid; hit rate 65% among 870; AID 463183, 2010; shares compounds with Hep lipid drop; inhibition, % at 5.2 µM;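 active = inhibition of lipid droplet metric at least 50%, with more than 300 cells in each of four replicates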
AML12 cytotox – AML12 hepatocyte cytotoxicity, counter-screen for hepatic lipid droplet formation project, imaging, DAPI nuclear morphology imaging; shares compounds with Hep lipid drop; AML12 mouse hepatocytes; active compounds read high; cells fed 100 µM oleate overnight; z-score at 5 µM; hit rate 3% among 870; AID 463200, 2010; in the data active = z-score above about 6.3;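 note: compound exposure lasted overnight at 37 °C before fixation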
AML12 tox conf – AML12 hepatocyte cytotoxicity, confirmation, cytotoxicity control for hepatic lipid droplet formation project, cell-based, single concentration | shares compounds with Hep lipid drop | AML12 mouse hepatocyte viability, ATP luminescence; cells loaded with 100 µM oleic acid | cytotoxicity, % at 50 µM | 530 tested, under 10 active | AID 463219, 2010;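 active = cytotoxicity above 50% in each of four replicates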;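 note: compound exposure lasted overnight at 37 °C before the ATP read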
A number is an active result; n = inactive; x = no result given; ! = not active in a repeat.

SMILES | Jurkat NFkB inh | iPSC survival up | 697 NFkB inh | Gli-Sufu antag | H9c2 TAG inh | Hep lipid drop | Lipid drop inh | AML12 cytotox | others
COc1ccc(NC(=O)CCCCCn2nnc3ccccc3c2=O)cc1OC | n | n | n | n | x | n | x | x
N#CC(c1ccc(Cl)cc1)c1ccc2c(C(F)(F)F)cc(C(F)(F)F)nc2n1 (stereo unspecified) | n | n | n | 92 | n | 59 | n | 6.2
CCOC(=O)C1=C(c2ccccc2)NC(=O)NC1c1ccc(OC)cc1OC (stereo unspecified) | n | n | n | n | x | x | x | x
CCOC(=O)c1sc(=S)n(-c2ccccc2)c1SC | n | n | n | n | x | x | x | x
CCOc1ccccc1NC(=O)N1CCC(C(=O)c2ccc(F)cc2)CC1 | n | n | n | n | n | 58.7 | 94.6 | n | AML12 tox conf=n
CCc1cc(C(=O)Nc2ncccc2O)sc1C | n | n | n | n | x | n | x | x
O=C(Nc1ccccc1)c1cc(C2COCCN2C(=O)c2cccs2)on1 (stereo unspecified) | x | n | x | x | n | x | x | x
COc1ccc(/C=C(/NC(=O)c2cccs2)C(=O)Nc2ccc(C)cc2)cc1OC | n | n | n | n | x | 60.7 | 99.9 | n | AML12 tox conf=n
CCCCSCCCNC(=O)c1ccc2c(c1)N(CC)C(=O)c1ccccc1S2=O (stereo unspecified) | n | n | n | n | x | 60 | 88 | n | AML12 tox conf=n
COc1ccccc1NS(=O)(=O)c1ccc(-c2cnc(C3CC3)o2)cc1 | n | n | n | n | x | n | x | x
CC(C)Cc1ccc(S(=O)(=O)NCC2CCCO2)cc1 (stereo unspecified) | n | n | n | n | x | n | x | x
Cc1ccccc1OCc1n(CC(=O)OC2CC(C)CCC2C(C)C)c2ccccc2[n+]1C (stereo unspecified) | n | n | n | n | 75.5! | 53.9! | n | n
CCOc1ccc(C(=O)OCC(=O)Nc2cc(C)on2)cc1OCC | n | n | n | n | x | 80.3 | 106.0 | n | AML12 tox conf=n
Cc1ccc(CC2(C)C(=O)Nc3c(Cl)cccc32)cc1 (stereo unspecified) | x | n | x | x | n | x | x | x
COCCOC1CCN(C(=O)c2cc(COc3ccc(-n4cncn4)cc3)on2)CC1 | n | n | n | n | n | n | x | x
CCCC(=O)Nc1cccc(C(=O)Nc2ccccc2OCC)c1 | n | x | n | x | x | 72.8 | 98.9 | n
COc1ccc(C(=O)N2CCc3c([nH]c4ccccc34)C2C(F)(F)F)cc1 (stereo unspecified) | n | n | n | n | n | n | x | x
COc1cc2ncnc(NCc3ccc(Cl)cc3)c2cc1OC | n | n | n | n | n | 51 | 70 | 13
C=C(C)c1cccc(C(C)(C)NC(=O)Nc2ccccc2OCC)c1 | n | n | n | n | x | 52.5 | n | n
CC(C)(C)OC(=O)CC[C@@H](C(=O)NCCCCCCCCCCC(=O)N1CCN(C(=O)OC(C)(C)C)CC1)n1cc(CCCCCNC(=O)OC(C)(C)C)nn1 | n | n | n | n | n | x | x | x
Cc1[nH]n(-c2ccccc2)c(=O)c1N=Nc1cccc(Cl)c1 | n | n | n | n | x | 64 | 101 | n | AML12 tox conf=n
COc1cccc(C(O)c2nc(-c3cc(F)cc(F)c3)cs2)c1 (stereo unspecified) | x | n | x | x | n | x | x | x
CCOC(=O)n1cc(-c2cnc(CNC(=O)C(C)(c3ccccc3)c3ccccc3)o2)c2ccccc21 | n | x | n | n | x | 59 | 90 | n
C/C=C(/C)C(=O)O[C@@H]1[C@H](OC(=O)C=C(C)C)c2c(ccc3ccc(=O)oc23)OC1(C)C | n | n | n | n | n | 53.7 | n | n
CN(C1=C(NC(=O)c2ccc(Cl)cc2)C(=O)c2ccccc2C1=O)c1ccccc1 | n | n | n | n | x | 68.8 | 90.6 | n
SMILES | Jurkat NFkB inh | iPSC survival up | 697 NFkB inh | Gli-Sufu antag | H9c2 TAG inh | Hep lipid drop | Lipid drop inh | AML12 cytotox | others
COCCNC(=S)N1CCc2cc(OC)c(OC)cc2C1COc1cc(C)cc(C)c1 (stereo unspecified) | n | n | n | n | x | 62 | 90 | n | AML12 tox conf=n
CCOc1ccc(NC(=O)CN(C)c2ccc(S(=O)(=O)N(C(C)C)C(C)C)cn2)cc1OCC | n | n | n | n | n | 52.4 | 83.7 | n | AML12 tox conf=n
CCN(C(=O)CN1C(=O)NC2(CCCc3ccccc32)C1=O)c1ccc(F)cc1 (stereo unspecified) | n | n | n | n | n | x | x | x
CN(C)c1nc(N/N=C/c2c[nH]c3ccccc23)nc(N2CCOCC2)n1 | n | n | n | n | n | 131 | 86 | 22
CCn1c(=O)cc(OCC(=O)NCc2ccco2)c2ccccc21 | n | n | n | n | n | x | x | x
O=C(Nc1nc(-c2ccccn2)cs1)c1ccco1 | n | n | n | n | n | n | x | x
Cc1nc2ccccn2c(=O)c1NC(=O)c1cccc2ccccc12 | n | n | n | n | n | x | x | x
COc1ccc2c(c1)-c1c(ssc1=S)C(C)(C)N2S(=O)(=O)c1ccc(C)cc1 | n | n | n | n | x | 50.8 | n | n
CC(=O)Nc1ccc(NC(=O)CSc2nnc3ccc(-c4cccnc4)nn23)cc1 | n | n | n | n | n | x | x | x
CCCS(=O)(=O)NC(=O)C1(C)CCCN(C(=O)c2ccc(SC(F)(F)F)cc2)C1 (stereo unspecified) | x | n | x | x | n | x | x | x
C=C(CC[C@@H](O)C(C)(C)O)[C@H]1CC[C@]2(C)[C@@H]1CCC1[C@@]3(C)CCC(=O)C(C)(C)C3CC[C@]12C (stereo partly specified) | n | n | n | n | n | x | x | x
COC(=O)c1c(NC(=O)c2ccccc2N(C)S(=O)(=O)c2ccccc2)sc2c1CCCC2 | x | n | x | n | x | n | x | x
CC(NS(=O)(=O)c1ccc2c(c1)C(C)(C)C(=O)N2C)c1ccccc1 (stereo unspecified) | n | n | n | n | n | n | x | x
C/C(=N\NC(=O)CNC(=O)C1COc2ccccc2O1)c1ccco1 (stereo unspecified) | n | n | n | n | x | n | x | x
Cc1ccc(C(=O)Nc2ccc(N3CCN(C)CC3)cc2)cc1 | n | n | n | n | x | x | x | x
COc1cccc(CNC(=O)CCCc2c[nH]c3ccccc23)c1 | n | n | n | n | n | 63.7 | 69.3 | n | AML12 tox conf=n
CCOC(=O)N1CCN(C(=O)c2c(N)no[n+]2[O-])CC1 | n | n | n | x | n | n | x | x
CCCCCCn1c(SCC(=O)Nc2cc(C)on2)nc2ccccc2c1=O | n | n | n | n | x | 68 | 97 | n | AML12 tox conf=n
COC(=O)c1ccc(-n2c(C)cc(C(=O)CSc3cccc[n+]3[O-])c2C)cc1 | n | n | n | n | n | n | x | x
COc1cc2ncnc(NCc3ccccc3Cl)c2cc1OC | n | n | n | n | n | 52 | 65 | 17
CC1CCN(C(=O)Cn2c(=O)n(Cc3ccco3)c(=O)c3sccc32)CC1 | n | n | n | n | x | n | x | x
